# PKD1 inh = PKD1 (human) kinase inhibition; PKD1 kinase fluorescence polarization assay; inhibition, % (concentration not given with the values); actives 0.056% (n = 200,000)
# Target sequence (Q15139 whole entry, looked up): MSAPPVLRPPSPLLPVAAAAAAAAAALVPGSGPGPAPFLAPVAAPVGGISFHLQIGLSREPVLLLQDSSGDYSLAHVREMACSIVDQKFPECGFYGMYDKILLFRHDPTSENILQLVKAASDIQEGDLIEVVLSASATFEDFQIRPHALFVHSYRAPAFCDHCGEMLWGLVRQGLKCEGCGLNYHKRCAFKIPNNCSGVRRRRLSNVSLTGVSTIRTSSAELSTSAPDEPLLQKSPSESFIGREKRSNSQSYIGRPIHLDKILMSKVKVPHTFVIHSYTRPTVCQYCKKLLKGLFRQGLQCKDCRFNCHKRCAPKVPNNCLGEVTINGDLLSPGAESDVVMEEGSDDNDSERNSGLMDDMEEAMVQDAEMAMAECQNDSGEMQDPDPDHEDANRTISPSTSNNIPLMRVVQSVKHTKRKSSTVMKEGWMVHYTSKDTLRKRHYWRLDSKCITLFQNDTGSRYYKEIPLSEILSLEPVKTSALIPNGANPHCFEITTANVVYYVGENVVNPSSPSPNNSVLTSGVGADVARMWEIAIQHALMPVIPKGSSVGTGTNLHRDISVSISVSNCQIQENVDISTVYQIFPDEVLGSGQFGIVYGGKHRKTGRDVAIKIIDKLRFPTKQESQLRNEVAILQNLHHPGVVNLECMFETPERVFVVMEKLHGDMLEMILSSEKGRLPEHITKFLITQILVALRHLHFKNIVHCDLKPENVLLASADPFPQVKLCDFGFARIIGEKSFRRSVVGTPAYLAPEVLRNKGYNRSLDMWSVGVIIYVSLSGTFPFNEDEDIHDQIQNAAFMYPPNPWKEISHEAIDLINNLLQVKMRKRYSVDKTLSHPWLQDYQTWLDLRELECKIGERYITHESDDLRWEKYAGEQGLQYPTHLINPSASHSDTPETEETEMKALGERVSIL
# Rad51 HR inh = Rad51 (human) homologous recombination inhibition | hRad51 DNA strand exchange, fluorescence dequenching | Q06609 | inhibition, % at 10 µM | actives 0.085% (n = 200,000);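 active means inhibition above 40% at the single screening dose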;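 further: 0% = DMSO control wells and 100% = blanks with heterologous ssDNA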
#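 Material: human Rad51–ssDNA filaments; Probe or stimulus: labelled 47-mer dsDNA for strand exchange; Doses: single 10 µM dose; Incubation: 37 °C 15-min filament assembly, 30-min compound preincubation, 15-min exchange; Technique: FRET fluorescence dequenching, excitation 485 nm, emission 520 nm; Measure: Fluorescence-based percent inhibition, control- and blank-normalised; Benchmarks: plate control and blank wells.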
# Wee1 stabilizer = inhibitors of human Wee1 degradation; reporter increase, % at 5 µM; P30291; actives 1.2% (n = 220,000); HeLa Luc-Wee1K328M stability, luciferase luminescence; 100% = proteasome inhibitor MG132 effect;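 active means activation above the mean of all tested compounds plus 3 SD, set per screening run, cut at about 8.8% in these data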;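 further: cells exposed to compound for 20 h before luminescence read; 0% = DMSO alone and 100% = MG132 at 30 µM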
# L major viab = Leishmania major promastigote growth inhibition; actives 9% (n = 200,000); inhibition, % at 10 µM; Leishmania major promastigotes, resazurin fluorescence viability; AID 1063;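 further: promastigotes grown with compound for 44 hours at 28 °C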
# CHOP inh = CHOP inhibition in unfolded protein response. inhibition, % at 10 µM. CHO-K1 CHOP-promoter luciferase, tunicamycin-induced, 15-18 h. actives 3.8% (n = 220,000);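 active means compounds that reduced the stress-induced luciferase reporter signal by more than about 70% of percent inhibition, limit read from the data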;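 further: 0% = tunicamycin plus vehicle and 100% = wells without tunicamycin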
# Arbovirus inh = antivirals against arbovirus infection; arbovirus infection cell-based antiviral screen; inhibition, % at 10 µM; actives 0.37% (n = 200,000); AID 1251; in the data active means inhibition above about 30%
# CHOP confirm = confirmation of CHOP induction inhibitors. AID 504437. inhibition, % at 10 µM. shares compounds with CHOP inh. CHO-CHOP promoter luciferase reporter, tunicamycin-induced, luminescence. actives 45% (n = 2,100);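 active means mean of three repeat readings of reporter signal inhibition above a set limit, cut at about 70% in these data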;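 further: 0% = tunicamycin plus vehicle and 100% = wells lacking tunicamycin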
# * marks the source's active call; other numbers are inactive results; / = no result shown; ! = not confirmed by another sample. Compounds with a hit are over-represented: about 12% of the library has one in this group of screens. Unless noted, no stated cut-off is given here; in the data, active means inhibition above about 50%; inactive means the rest.
SMILES,PKD1 inh,Rad51 HR inh,Wee1 stabilizer,L major viab,CHOP inh,Arbovirus inh,CHOP confirm
CC(C)(C)c1ccc(SCCc2ccccn2)cc1,/,9.8,-2.5,/,-23.1,/,/
Cn1nc(-c2ccc(Cl)cc2)cc1NC(=O)CSCC(=O)O,/,0.0,-2.2,/,-0.4,/,/
COc1ccccc1NCC(O)Cn1c2ccccc2c2ccccc21 (stereo unspecified),-2.1,-0.3,0.7,44.2,100.0*,-29.0,41.0
CC(NC(=O)COc1ccccc1)C(c1ccccc1)N1CCN(C)CC1 (stereo unspecified),-2.5,-0.2,2.7,-8.0,98.3*,22.1,21.2
CCn1c(=O)c(C(=O)CN2CCCc3ccccc32)c(N)n(Cc2ccccc2)c1=O,-2.2,2.1,3.5,26.1,97.5*,-11.4,12.9
O=C1NCN(c2ccccc2)C12CCN(CCCC(c1ccc(F)cc1)c1ccc(F)cc1)CC2,-5.2,20.6,2.5,100.6*,106.2*!,-29.9,122.7*
O=c1c2c(nc3c(-c4cccc5ccccc45)c[nH]n13)CCC2,-5.5,6.9,2.8,-4.6,32.5,-19.9,/
O=C(NC1CCCCC1)C(c1ccc(F)cc1)N(Cc1ccccc1)C(=O)CN1C(=O)c2ccccc2S1(=O)=O (stereo unspecified),-3.5,-4.2,2.1,58.4*,109.3*,-11.9,79.5*
C#CCOc1ccccc1C(N)=O,/,/,-1.2,/,-0.8,/,/
COc1ccccc1N1CCN(CCN(C(=O)c2ccc(I)cc2)c2ccccn2)CC1,/,/,/,/,12.0,/,/
Ic1ccc(N2CCN(Cc3c[nH]c4ncccc34)CC2)cc1,/,/,/,/,2.7,/,/
O=C(OCC(=O)N1CCN(C(=O)c2ccco2)CC1)c1cccc(S(=O)(=O)N2CCc3ccccc32)c1,-3.5,-6.6,-4.3,17.3,8.1,19.1,/
CCCNCC1COc2ccccc2O1 (stereo unspecified),0.4,-2.8,1.4,39.3,-31.0,2.4,/
Cc1c(-c2ccccc2)[n+](=O)c(-c2ccc(Cl)cc2)c(C)n1[O-],-3.1,3.3,2.1,8.5,12.2,0.8,/
CCOC(=O)C1CCCCN1Cc1ccc(F)c(Br)c1 (stereo unspecified),6.6,-12.1,-0.7,-3.2,106.0*,9.0,15.5
O=C(N/N=C/c1ccccc1Cl)c1n[nH]c2c1CCCC2,-2.8,-3.4,5.6,89.4*,106.9*,-5.5,82.8*
Nc1c2nc(-c3ccccc3)[nH]c(=O)c2nc(=O)n1-c1ccccc1,/,/,4.4,/,102.7*,/,-5.7
N=c1n(Cc2ccccc2)c2ccccc2n1CC(O)COc1ccc(Cl)cc1Cl (stereo unspecified),3.8,10.2,1.2,100.4*,109.1*,-30.9,92.3*
CC1(C#CC[N+]2(C)CCCCC2)CCC2C(O1)c1ccccc1OC2(C)C (stereo unspecified),-2.8,-5.6,-1.0,4.9,3.4,-2.4,/
CNNCc1ccc(C(=O)NC(C)C)cc1,/,0.4,/,/,/,/,/
COc1cc(/C=C2\SC(=S)N(CCC(=O)Nc3ccccc3)C2=O)cc(OC)c1OC,-3.7,0.3,-0.9,8.9,6.7,-3.6,/
O=C(/C=C/c1ccccc1)NC(=S)NNC(=O)Cc1cccs1,-2.5,-2.2,2.0,23.4,104.0*,4.0,41.1
Cc1ccc(C(=O)NCCc2ccc(F)cc2)s1,-1.2,8.6,8.8,-4.0,15.5,3.2,/
CC(C)=CCc1cc(-c2oc3cc(O)cc(O)c3c(=O)c2O)ccc1O,/,-6.9,/,/,/,/,/
CN(C)S(=O)(=O)c1ccc(C(=O)Nc2nnc(SCc3cccc4ccccc34)s2)cc1,-4.2,-4.6,-1.4,-12.6,103.2*,3.4,10.8
SMILES,PKD1 inh,Rad51 HR inh,Wee1 stabilizer,L major viab,CHOP inh,Arbovirus inh,CHOP confirm
CC1CCCC(NCC(O)COC(c2ccc(F)cc2)c2ccc(F)cc2)C1C (stereo unspecified),4.1,-1.9,-0.1,100.3*,103.0*,-40.7,110.9*
Nc1cc(N)c(OCC(F)(F)F)cc1OCC(F)(F)F,4.1,-15.4,1.5,88.2*,101.8*,4.9,-0.4
CC(C)Cn1c(=O)c2ccccc2n2c(SCC(=O)N3c4ccccc4CC3C)nnc12 (stereo unspecified),-4.5,-5.1,-3.8,71.8*,97.9*,6.1,85.2*
O=C(Cc1csc(Nc2nc(=S)[nH]c3ccccc23)n1)N1CCN(c2cccc(Cl)c2)CC1,-0.6,-17.8,-1.7,10.0,102.8*,-4.0,37.7
CCOC(=O)c1c(C)oc2c1c(C(c1cccnc1)N1CCOCC1)c(O)c1ccccc12 (stereo unspecified),-11.7,6.3,0.1,96.8*,107.4*,-31.0,-1.8
CN1CCN(C(=O)Nc2cccc(-c3ccccc3)c2)CC1,/,-3.2,0.3,/,24.7,/,/
COc1ccccc1C(=O)Nc1ccc(Cc2ccncc2)cc1,8.2,21.6,1.0,8.9,5.9,2.8,/
Nc1c(-c2ccccc2)nc(Cl)nc1-c1ccccc1,-5.2,1.7,-2.2,-3.5,10.5,7.6,/
COc1ccc(N(CC(=O)O)S(=O)(=O)c2ccc(C)cc2)cc1Cl,-4.5,31.8,-0.1,-6.1,9.0,1.6,/
CC(Sc1cccc[n+]1[O-])C(=O)Nc1ccc(Oc2ccccc2)cc1 (stereo unspecified),-0.4,/,4.8,9.3,6.5,-8.2,/
COc1ccc(C(C(=O)NC2CCCCC2)N(C(=O)CCl)c2cccc(Cl)c2)cc1 (stereo unspecified),2.2,0.5,-0.4,100.3*,105.8*,-37.7,104.3*
CC(C)CC1NC(=S)N(Cc2ccccc2)C1=O (stereo unspecified),-2.6,4.1,2.9,16.3,16.6,14.2,/
CCn1cc([N+](=O)[O-])c(C(=O)N2N=C(c3ccc(Cl)c(Cl)c3)CC2c2ccccc2O)n1 (stereo unspecified),-3.6,-2.1,-3.5,14.4,100.6*,-36.2,77.9*
CCOC(=O)c1c(C(C)(C)C)oc2ccc(O)cc12,-7.6,5.2,0.2,100.2*,103.9*,-35.4,106.4*
CCOC(=O)C1(Cc2ccc(OC)cc2)CCN(C(=O)C2=CCCC2)CC1,-2.9,/,-2.4,-2.1,102.5*,-0.2,13.7
Cc1nn(-c2ccccc2)c(Cl)c1CN(C(=O)CCl)c1ccc(Cl)cc1,-3.8,-2.4,2.1,100.4*,109.3*,-47.5,139.5*
O=S(=O)(Nc1ccc(Cc2ccncc2)cc1)c1ccc(Cl)c(Cl)c1,12.8,2.2,-2.1,73.7*,102.6*,0.5,53.9
Cc1cc(C(=O)N/N=C/c2ccc(-c3cccc(Cl)c3Cl)o2)n[nH]1,7.5,/,0.1,3.1,101.1*,-12.9,73.3*
CCc1ccc(/C=c2\s/c(=C\C(=O)C(C)(C)C)[nH]c2=O)cc1,-4.7,6.9,2.7,39.2,106.6*,-42.5,80.1*
CCOC(=O)Cc1cc(=O)c2cc(C)ccc2[nH]1,/,/,-2.6,/,8.3,/,/
CSc1ccccc1NC(=O)c1ccccc1C,-0.7,9.4,1.1,-1.4,7.5,-1.1,/

# Screens deposited in PubChem BioAssay by several laboratories.
